Data reported in ChEMBL document CHEMBL4371057, “Hydroxamic Acid Inhibitors Provide Cross-Species Inhibition of Plasmodium M1 and M17 Aminopeptidases” (J Med Chem, 2019).
Calls of active or inactive are those of the source. The calls are words filed in the database; no cut-off is given here.

Key:
Plasmodium falciparum [1] = assay: Antimalarial activity against Plasmodium falciparum 3D7 after 72 hrs by DAPI staining-based confocal imaging analysis; type: functional, organism-based; details: 3D7, 72 h
Procedure, shortened: (§1)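 Exposed to a 16-point dose series (40 μM to 0.4 nM final, 0.4% DMSO) for 72 h at 37 °C in 90% N2/5% CO2/5% O2. DAPI-stained and imaged confocally. Two biological replicates, each with two technical repeats.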

[2] = Growth inhibition of HEK293 cells at 40 uM after 72 hrs by resazurin dye based assay relative to control; type: cell-based; details: human, read-out: GI
Procedure, shortened: (§2)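 HEK293 cells kept in DMEM with 10% FBS. Exposed to compounds for 72 h at 37 °C, 5% CO2, using the same dilution scheme as the parasite assay (top 40 μM). Medium then replaced with 44 μM resazurin, and fluorescence (530/595 nm) read after 5–6 h.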

Plasmodium falciparum [3] = assay: (§3) Reversible inhibition of Plasmodium falciparum C-terminal His6-tagged M17 aminopeptidase (85 to 605 residues) expressed in Escherichia coli BL21(DE3) assessed as enzyme activity recovery at 150 uM preincubated followed by compound washout for 5 hrs and subsequent L-leucine-7-amido-4-methylcoumarin substrate addition by fluorescence assay
Procedure, shortened: (§4)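 Pf-M17 (20 μM) was incubated overnight at 4 °C with 150 μM compound, 150 μM bestatin, 2 mM EDTA, or buffer (50 mM HEPES pH 8, 300 mM NaCl). It was then washed by repeated 10-fold concentration/dilution for up to 7 h, incubated 10 min in 1 mM MnCl2, 100 mM Tris pH 8.0, given 25 μM Leu-AMC (final), and fluorescence followed for 30 min.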

[4] = Inhibition of Plasmodium falciparum C-terminal His6-tagged M1 aminopeptidase (195 to 1085 residues) expressed in Escherichia coli BL21(DE3) preincubated for 20 mins followed by L-leucine-7-amido-4-methylcoumarin addition by Morrison equation analysis
Procedure, shortened: (§5)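 Recombinant enzymes (Ni-NTA then size exclusion) were preincubated 20 min with inhibitor in 100 mM Tris-HCl pH 8.0, with 2 mM CoCl2 for Pf-M17 and 1 mM for Pv-M17. Leu-AMC substrate: 20 μM (Pf-M1), 40 μM (Pv-M1), 10 μM (both M17). Read at 37 °C, 355/460 nm, to steady-state velocity. Ki from a Morrison tight-binding fit; biological triplicate from three protein preparations.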

[5] = Inhibition of Plasmodium falciparum C-terminal His6-tagged M17 aminopeptidase (85 to 605 residues) expressed in Escherichia coli BL21(DE3) preincubated for 20 mins followed by L-leucine-7-amido-4-methylcoumarin addition by Morrison equation analysis; procedure, shortened: as §5
[6] = Inhibition of Plasmodium vivax C-terminal His6-tagged M1 aminopeptidase (195 to 1097 residues) expressed in Escherichia coli BL21(DE3) preincubated for 20 mins followed by L-leucine-7-amido-4-methylcoumarin addition by Morrison equation analysis; procedure, shortened: as §5
Plasmodium falciparum [7] = assay: Antimalarial activity against Plasmodium falciparum Dd2 after 72 hrs by DAPI staining-based confocal imaging analysis; type: functional, organism-based; details: Plasmodium falciparum, Dd2, 72 h; read-out: IC50; procedure, shortened: as §1
Plasmodium falciparum [8] = assay: as §3, with “for 7” for “for 5”, “assay relative to control” for “assay”; set-up: scale not given: the % may be the effect or the level left; procedure, shortened: as §4
[9] = Selectivity ratio of Ki for Plasmodium falciparum C-terminal His6-tagged M1 aminopeptidase (195 to 1085 residues) expressed in Escherichia coli BL21(DE3) to Ki for Plasmodium vivax C-terminal His6-tagged M1 aminopeptidase (195 to 1097 residues) expressed in Escherichia coli BL21(DE3)
[10] = Inhibition of Plasmodium vivax C-terminal His6-tagged M17 aminopeptidase (203 to 621 residues) expressed in Escherichia coli BL21(DE3) preincubated for 20 mins followed by L-leucine-7-amido-4-methylcoumarin addition by Morrison equation analysis; procedure, shortened: as §5
[11] = Growth inhibition of HEK293 cells at 10 uM after 72 hrs by resazurin dye based assay relative to control; type: cell-based; details: human, read-out: GI; procedure, shortened: as §2
[12] = Selectivity index, ratio of CC50 for HEK293 cells to IC50 for Plasmodium falciparum 3D7; type: toxicity; details: human, read-out: Ratio CC50/IC50
[13] = Cytotoxicity against HEK293 cells after 72 hrs by resazurin dye based assay; type: cell-based; details: human; procedure, shortened: as §2
[14] = biological target: T1, Matrilysin (Homo sapiens) (UniProt P09237); assay: Inhibition of MMP7 (unknown origin) preincubated for 1 hr followed by (QF)-24 substrate addition measured at 1 min time interval for 1 hr by fluorescence assay
T1 sequence (whole entry): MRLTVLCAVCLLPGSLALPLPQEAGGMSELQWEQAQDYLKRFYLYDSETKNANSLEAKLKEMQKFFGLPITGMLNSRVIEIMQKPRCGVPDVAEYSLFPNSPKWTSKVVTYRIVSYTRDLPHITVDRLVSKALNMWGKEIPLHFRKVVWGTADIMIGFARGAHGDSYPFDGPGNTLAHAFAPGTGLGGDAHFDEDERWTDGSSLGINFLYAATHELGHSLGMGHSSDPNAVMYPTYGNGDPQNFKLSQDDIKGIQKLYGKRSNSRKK
Procedure, shortened: (§6)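 MMPs were activated with 1 mM 4-aminophenylmercuric acetate (50 mM HEPES, 150 mM NaCl, 5 mM CaCl2, pH 7.0, 1 h, rt). 1 μM QF24 was added at 37 °C and read at 320/405 nm every minute for 1 h. IC50 from a four-parameter Hill fit; three independent experiments.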

[15] = biological target: Neutrophil collagenase (Homo sapiens) (UniProt P22894); assay: Inhibition of MMP8 (unknown origin) preincubated for 1 hr followed by (QF)-24 substrate addition measured at 1 min time interval for 1 hr by fluorescence assay; procedure, shortened: as §6
[16] = biological target: 72 kDa type IV collagenase (Homo sapiens, UniProt P08253); assay: Inhibition of MMP2 (unknown origin) preincubated for 1 hr followed by (QF)-24 substrate addition measured at 1 min time interval for 1 hr by fluorescence assay
Aminopeptidase N = Aminopeptidase N (Homo sapiens, UniProt P15144); assay: Inhibition of human APN expressed in HEK293 cells preincubated for 10 mins followed by L-leucine-7-amido-4-methylcoumarin addition by fluorescence assay
[17] = biological target: Matrix metalloproteinase-9 (Homo sapiens, UniProt P14780); assay: Inhibition of MMP9 (unknown origin) preincubated for 1 hr followed by (QF)-24 substrate addition measured at 1 min time interval for 1 hr by fluorescence assay
[18] = system: Insulin-regulated aminopeptidase (Homo sapiens); assay: Inhibition of human IRAP at <200 uM preincubated for 10 mins followed by L-leucine-7-amido-4-methylcoumarin addition by fluorescence assay

Chain of Neutrophil collagenase (Homo sapiens) (P22894 101-467 limits assumed): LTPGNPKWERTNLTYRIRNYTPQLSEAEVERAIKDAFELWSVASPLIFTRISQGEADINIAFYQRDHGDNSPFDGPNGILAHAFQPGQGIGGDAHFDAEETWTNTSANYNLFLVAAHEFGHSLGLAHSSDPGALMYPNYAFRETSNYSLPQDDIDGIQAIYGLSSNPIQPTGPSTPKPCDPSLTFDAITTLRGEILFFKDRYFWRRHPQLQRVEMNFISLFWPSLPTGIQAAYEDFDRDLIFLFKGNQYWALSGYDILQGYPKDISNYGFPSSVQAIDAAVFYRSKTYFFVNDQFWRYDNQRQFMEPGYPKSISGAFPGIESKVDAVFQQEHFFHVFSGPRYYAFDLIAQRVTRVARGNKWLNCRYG
Chain of Aminopeptidase N (P15144 whole entry): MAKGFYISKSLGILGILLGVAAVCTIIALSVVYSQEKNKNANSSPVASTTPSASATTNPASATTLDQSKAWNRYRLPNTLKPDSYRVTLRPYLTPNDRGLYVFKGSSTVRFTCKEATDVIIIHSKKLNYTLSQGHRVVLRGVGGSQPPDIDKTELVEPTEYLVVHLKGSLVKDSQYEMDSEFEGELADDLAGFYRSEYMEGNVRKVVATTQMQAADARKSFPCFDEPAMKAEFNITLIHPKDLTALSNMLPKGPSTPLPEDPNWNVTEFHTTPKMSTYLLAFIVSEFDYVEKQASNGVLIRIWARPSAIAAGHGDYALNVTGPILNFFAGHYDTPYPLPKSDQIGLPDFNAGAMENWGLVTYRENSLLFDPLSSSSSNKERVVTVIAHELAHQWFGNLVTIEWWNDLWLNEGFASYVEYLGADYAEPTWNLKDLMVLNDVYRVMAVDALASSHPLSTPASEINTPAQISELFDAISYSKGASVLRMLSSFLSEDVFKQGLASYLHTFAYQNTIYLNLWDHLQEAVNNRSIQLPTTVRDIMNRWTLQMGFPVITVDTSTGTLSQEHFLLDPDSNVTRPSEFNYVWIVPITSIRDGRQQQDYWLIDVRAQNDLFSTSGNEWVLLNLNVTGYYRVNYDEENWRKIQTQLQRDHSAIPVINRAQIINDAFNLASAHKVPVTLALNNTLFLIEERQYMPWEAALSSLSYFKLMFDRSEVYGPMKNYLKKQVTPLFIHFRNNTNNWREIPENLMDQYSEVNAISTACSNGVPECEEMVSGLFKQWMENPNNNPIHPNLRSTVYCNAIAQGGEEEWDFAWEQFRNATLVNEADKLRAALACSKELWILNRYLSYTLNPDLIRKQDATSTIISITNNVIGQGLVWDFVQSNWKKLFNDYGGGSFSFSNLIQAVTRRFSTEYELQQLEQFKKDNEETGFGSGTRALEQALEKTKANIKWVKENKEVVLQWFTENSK
Chain of 72 kDa type IV collagenase (P08253 whole entry): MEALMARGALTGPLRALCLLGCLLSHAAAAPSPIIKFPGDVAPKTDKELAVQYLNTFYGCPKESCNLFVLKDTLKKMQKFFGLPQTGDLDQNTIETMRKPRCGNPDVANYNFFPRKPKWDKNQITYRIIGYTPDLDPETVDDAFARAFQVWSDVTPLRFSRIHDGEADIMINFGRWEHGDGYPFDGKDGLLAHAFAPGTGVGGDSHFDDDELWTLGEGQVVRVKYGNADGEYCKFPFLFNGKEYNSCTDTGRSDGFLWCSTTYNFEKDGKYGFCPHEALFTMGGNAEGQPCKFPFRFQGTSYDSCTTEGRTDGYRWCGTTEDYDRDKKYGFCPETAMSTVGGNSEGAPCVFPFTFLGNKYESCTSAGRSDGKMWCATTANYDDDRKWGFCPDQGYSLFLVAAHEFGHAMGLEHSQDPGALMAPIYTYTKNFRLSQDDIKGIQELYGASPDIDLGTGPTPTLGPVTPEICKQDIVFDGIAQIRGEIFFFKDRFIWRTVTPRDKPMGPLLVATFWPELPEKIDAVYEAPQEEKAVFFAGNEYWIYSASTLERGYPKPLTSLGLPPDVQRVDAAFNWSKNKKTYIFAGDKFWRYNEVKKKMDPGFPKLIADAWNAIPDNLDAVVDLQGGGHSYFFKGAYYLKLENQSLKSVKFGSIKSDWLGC
Chain of Matrix metalloproteinase-9 (P14780 whole entry): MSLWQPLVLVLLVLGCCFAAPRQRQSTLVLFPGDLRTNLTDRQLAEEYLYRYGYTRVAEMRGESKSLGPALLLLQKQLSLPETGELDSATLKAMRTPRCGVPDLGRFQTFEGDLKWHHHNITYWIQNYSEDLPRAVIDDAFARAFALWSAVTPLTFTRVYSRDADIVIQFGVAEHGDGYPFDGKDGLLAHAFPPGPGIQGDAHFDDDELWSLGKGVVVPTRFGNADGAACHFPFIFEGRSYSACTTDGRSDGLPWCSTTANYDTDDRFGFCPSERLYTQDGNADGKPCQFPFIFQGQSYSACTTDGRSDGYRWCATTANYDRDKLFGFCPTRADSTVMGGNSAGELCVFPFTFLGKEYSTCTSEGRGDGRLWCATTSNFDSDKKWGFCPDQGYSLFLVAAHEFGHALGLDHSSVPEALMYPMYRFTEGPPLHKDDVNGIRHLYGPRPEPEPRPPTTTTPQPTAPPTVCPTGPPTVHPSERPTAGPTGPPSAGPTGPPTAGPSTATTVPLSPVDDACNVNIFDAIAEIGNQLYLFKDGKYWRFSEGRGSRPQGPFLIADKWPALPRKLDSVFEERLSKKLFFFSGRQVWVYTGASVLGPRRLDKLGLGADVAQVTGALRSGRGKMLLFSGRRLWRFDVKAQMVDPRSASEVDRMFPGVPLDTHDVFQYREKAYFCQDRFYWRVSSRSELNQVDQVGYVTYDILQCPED

IC50 (Plasmodium falciparum [1]) | inhibition (Plasmodium falciparum [3]) | IC50 (Plasmodium falciparum [7]) | Activity (Plasmodium falciparum [8]) | Ratio Ki [9] | inhibition [14] | inhibition [15] | IC50 [16] | Ki (Aminopeptidase N) | IC50 [17] | inhibition [18] | SMILES | inhibition at 72 h, 40 µM [2] | Ki [4] | Ki [5] | Ki [6] | Ki [10] | inhibition at 72 h, 10 µM [11] | selectivity ratio [12] | CC50 at 72 h [13]
0.357 µM | Active | 0.313 µM | 20% | 1.1 | – | – | – | – | – | – | O=C(NO)C(NC(=O)C12CC3CC(CC(C3)C1)C2)c1ccc(-c2cc(F)c(F)c(F)c2)cc1 (centres undefined) | 42.9% | 0.137 µM | 0.0289 µM | 0.122 µM | 0.0186 µM | 2.1% | ≥ 56 | –
0.0146 µM | – | 0.0138 µM | – | 42.1 | Active | Active | 17 µM | 0.3 µM | > 1000 µM | inactive | CC(C)(C)CC(=O)NC(C(=O)NO)c1ccc(-c2cc(F)c(F)c(F)c2)cc1 (centres undefined) | 98.4% | 0.269 µM | 0.101 µM | 0.00639 µM | 0.0036 µM | 4.8% | ≥ 1370 | ≥ 20 µM
